The source of these data is ChEMBL document CHEMBL1148778, “Synthesis and characterization of nonsteroidal glucocorticoid receptor modulators for multiple myeloma” (J Med Chem, 2007).

What is called Ki is a dissociation constant, usually derived from enzyme kinetics or from competition with a known ligand.

One assay concerns the target T1, Progesterone receptor (Homo sapiens, UniProt P06401).
T1 sequence (P06401 whole entry): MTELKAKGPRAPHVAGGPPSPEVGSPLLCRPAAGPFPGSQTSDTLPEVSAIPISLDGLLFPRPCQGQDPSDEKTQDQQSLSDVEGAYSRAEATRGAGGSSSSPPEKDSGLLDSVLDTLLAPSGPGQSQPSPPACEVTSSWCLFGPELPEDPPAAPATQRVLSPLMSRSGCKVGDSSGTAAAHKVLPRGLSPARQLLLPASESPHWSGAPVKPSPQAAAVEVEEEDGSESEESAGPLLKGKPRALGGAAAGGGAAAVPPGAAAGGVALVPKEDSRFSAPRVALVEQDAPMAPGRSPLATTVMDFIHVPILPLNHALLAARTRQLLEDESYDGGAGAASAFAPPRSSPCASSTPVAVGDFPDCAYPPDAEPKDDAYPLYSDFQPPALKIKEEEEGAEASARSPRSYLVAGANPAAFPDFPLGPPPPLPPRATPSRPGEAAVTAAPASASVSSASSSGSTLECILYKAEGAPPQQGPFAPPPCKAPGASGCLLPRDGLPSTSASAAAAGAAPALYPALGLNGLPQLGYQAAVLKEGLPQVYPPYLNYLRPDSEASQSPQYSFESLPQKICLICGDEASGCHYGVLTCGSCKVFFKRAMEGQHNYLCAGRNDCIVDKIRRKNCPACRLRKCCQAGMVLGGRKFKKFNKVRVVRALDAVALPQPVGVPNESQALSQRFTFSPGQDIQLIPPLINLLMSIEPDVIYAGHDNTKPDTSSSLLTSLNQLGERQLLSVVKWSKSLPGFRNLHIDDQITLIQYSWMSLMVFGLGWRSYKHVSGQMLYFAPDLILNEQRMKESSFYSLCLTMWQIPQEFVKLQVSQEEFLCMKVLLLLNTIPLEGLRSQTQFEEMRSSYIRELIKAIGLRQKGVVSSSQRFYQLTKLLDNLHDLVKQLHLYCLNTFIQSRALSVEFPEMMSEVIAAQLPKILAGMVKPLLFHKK
The assay is described as follows: Binding affinity to PR. In outline:
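Competitive binding assays on PR and MR. Values are means of at least three separate experiments, each with triplicate determinations, ± SEM. A value without SEM comes from a single determination.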

For assay [1], the system named is RPMI-8226. Nature of the assay: Inhibition of tumor growth in human RPMI8226 cells xenografted nude mouse at 100 mg/kg, po after 4 weeks relative to Dexamethasone. In kind it is functional. A general note: Xenograft models place foreign cells or tissue in a host animal.
Assay [2] concerns RPMI-8226. The assay is described as follows: Antiproliferative activity against human RPMI8226 cells after 4 days relative to Dexamethasone. Format: functional.
Assay [3] relates to RPMI-8226. The assay is described as follows: Inhibition of tumor growth in human RPMI8226 cells xenografted nude mouse at 30 mg/kg, po after 4 weeks relative to Dexamethasone. Format: functional.
The subject of assay [4] is RPMI-8226. Nature of the assay: Inhibition of tumor growth in human RPMI8226 cells xenografted nude mouse at 10 mg/kg, po after 4 weeks relative to Dexamethasone. In kind it is functional.
Assay [5] has as its target T2, Mineralocorticoid receptor (Homo sapiens) (UniProt P08235).
T2 sequence (whole entry): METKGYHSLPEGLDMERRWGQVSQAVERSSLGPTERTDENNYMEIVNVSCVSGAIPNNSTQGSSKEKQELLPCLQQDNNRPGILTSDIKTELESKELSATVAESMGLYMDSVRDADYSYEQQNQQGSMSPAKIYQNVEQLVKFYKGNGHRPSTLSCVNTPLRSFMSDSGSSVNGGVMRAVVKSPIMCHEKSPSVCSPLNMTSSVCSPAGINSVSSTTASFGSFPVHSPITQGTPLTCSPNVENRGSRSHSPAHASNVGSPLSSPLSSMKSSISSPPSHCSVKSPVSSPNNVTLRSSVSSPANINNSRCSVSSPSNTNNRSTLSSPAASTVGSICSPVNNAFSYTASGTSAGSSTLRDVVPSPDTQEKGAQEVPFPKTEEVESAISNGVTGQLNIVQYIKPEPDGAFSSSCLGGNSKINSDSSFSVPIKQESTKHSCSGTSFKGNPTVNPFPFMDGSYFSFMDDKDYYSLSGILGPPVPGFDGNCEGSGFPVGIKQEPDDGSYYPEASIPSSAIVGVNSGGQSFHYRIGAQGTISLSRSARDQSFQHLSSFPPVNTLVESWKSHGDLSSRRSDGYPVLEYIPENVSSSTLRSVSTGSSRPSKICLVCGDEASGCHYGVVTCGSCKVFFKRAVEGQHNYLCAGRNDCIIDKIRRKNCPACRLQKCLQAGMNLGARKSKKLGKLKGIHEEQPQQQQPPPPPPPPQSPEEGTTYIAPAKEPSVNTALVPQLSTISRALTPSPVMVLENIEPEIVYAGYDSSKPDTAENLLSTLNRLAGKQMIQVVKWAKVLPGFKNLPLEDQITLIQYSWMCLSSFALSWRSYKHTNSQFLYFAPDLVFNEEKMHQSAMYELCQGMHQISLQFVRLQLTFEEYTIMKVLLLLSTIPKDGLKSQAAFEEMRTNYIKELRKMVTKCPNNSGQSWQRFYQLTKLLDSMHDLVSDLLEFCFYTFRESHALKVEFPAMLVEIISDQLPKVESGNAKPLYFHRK
The assay is described as follows: Antagonist activity at mineralocorticoid receptor by MR activation assay. In kind it is functional. Set-up: scale not given: the % may be the effect or the level left.

The target of assay [6] is T2, Mineralocorticoid receptor (Homo sapiens). The assay is described as follows: Agonist activity at mineralocorticoid receptor by MR activation assay. In kind it is functional.
Assay [7] concerns RPMI-8226. The assay is described as follows: Inhibition of tumor growth in human RPMI8226 cells xenografted nude mouse at 3 mg/kg, po after 4 weeks relative to Dexamethasone. Format: functional.

For the compound `CO/N=C(\C)c1ccsc1/C=C1\Oc2ccc(O)c(OC)c2-c2ccc3c(c21)C(C)=CC(C)(C)N3`, the affinity at Progesterone receptor corresponds to a Ki of 38 nM. For the same compound, the Efficacy was found to be 95% in the assay on RPMI-8226 [1], 101% in the assay on RPMI-8226 [2], 82% in the assay on RPMI-8226 [3] and 78% in the assay on RPMI-8226 [4].

On Progesterone receptor, `COCc1ccsc1/C=C1\Oc2ccc(O)c(OC)c2-c2ccc3c(c21)C(C)=CC(C)(C)N3` gave a Ki of 190 nM. The Activity in assay [5] was 55%; in assay [6], 25%. Also, the Efficacy in the assay on RPMI-8226 [2] amounted to 98%.

On to `COc1c(O)ccc2c1-c1ccc3c(c1/C(=C/c1sccc1CO)O2)C(C)=CC(C)(C)N3`, for which the affinity at Progesterone receptor corresponds to a Ki of 1400 nM. Besides, the Efficacy in the assay on RPMI-8226 [1] was determined as 97%; in the assay on RPMI-8226 [2], 99%; in the assay with RPMI-8226 [3] it was 80%; in the assay with RPMI-8226 [7], 29%.
